Tests used:
DYRK4 = DYRK4 (Homo sapiens, UniProt Q9NR20); experiment: kinase panel; type: biochemical
BTK = BTK (Homo sapiens, UniProt Q06187); experiment: kinase panel; type: biochemical
MNK2 = MNK2 (Homo sapiens, UniProt Q9HBH9); experiment: kinase panel; type: biochemical
PRKX = PRKX (Homo sapiens, UniProt P51817); experiment: kinase panel; type: biochemical
AXL = AXL (Homo sapiens, UniProt P30530); experiment: kinase panel; type: biochemical
FYN = FYN (Homo sapiens, UniProt P06241); experiment: kinase panel; type: biochemical
MEK1 = MEK1 (Homo sapiens, UniProt Q02750); experiment: kinase panel; type: biochemical
PTK5 = PTK5 (Homo sapiens, UniProt P42685); experiment: kinase panel; type: biochemical
LOK = LOK (Homo sapiens, UniProt O94804); experiment: kinase panel; type: biochemical
IKK-BETA = IKK-BETA (Homo sapiens, UniProt O14920); experiment: kinase panel; type: biochemical
IKK-BETA, sequence (O14920 whole entry): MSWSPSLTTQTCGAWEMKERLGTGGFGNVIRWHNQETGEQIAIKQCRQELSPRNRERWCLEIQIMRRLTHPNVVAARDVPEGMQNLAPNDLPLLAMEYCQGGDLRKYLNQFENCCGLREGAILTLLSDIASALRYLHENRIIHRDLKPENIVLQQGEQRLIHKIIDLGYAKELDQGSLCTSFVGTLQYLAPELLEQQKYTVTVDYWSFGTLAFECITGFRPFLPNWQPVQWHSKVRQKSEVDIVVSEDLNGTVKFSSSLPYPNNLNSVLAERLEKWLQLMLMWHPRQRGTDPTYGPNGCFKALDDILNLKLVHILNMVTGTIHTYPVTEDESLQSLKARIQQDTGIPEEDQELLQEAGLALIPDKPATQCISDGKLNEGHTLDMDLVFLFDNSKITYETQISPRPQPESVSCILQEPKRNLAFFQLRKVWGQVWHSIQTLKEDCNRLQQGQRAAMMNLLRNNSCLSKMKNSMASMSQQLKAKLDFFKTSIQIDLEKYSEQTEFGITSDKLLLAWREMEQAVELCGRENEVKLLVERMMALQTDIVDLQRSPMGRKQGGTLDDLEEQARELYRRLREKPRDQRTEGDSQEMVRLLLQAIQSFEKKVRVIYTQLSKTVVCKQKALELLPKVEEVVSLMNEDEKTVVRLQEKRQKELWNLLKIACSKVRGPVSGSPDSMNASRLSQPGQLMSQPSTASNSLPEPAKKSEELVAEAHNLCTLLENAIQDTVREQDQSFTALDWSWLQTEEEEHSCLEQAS

PAK3 = PAK3 (Homo sapiens, UniProt O75914); experiment: kinase panel; type: biochemical
NEK3 = NEK3 (Homo sapiens, UniProt P51956); experiment: kinase panel; type: biochemical
FMS = FMS (Homo sapiens, UniProt P07333); experiment: kinase panel; type: biochemical
PIM3 = PIM3 (Homo sapiens, UniProt Q86V86); experiment: kinase panel; type: biochemical
MKNK1 = MKNK1 (Homo sapiens, UniProt Q9BUB5); experiment: kinase panel; type: biochemical
Progesterone Receptor = Progesterone Receptor (Homo sapiens, UniProt P06401); experiment: Progesterone Receptor agonist assay; type: cell-based
CSK = CSK (Homo sapiens, UniProt P41240); experiment: kinase panel; type: biochemical
CSK, sequence (P41240 whole entry): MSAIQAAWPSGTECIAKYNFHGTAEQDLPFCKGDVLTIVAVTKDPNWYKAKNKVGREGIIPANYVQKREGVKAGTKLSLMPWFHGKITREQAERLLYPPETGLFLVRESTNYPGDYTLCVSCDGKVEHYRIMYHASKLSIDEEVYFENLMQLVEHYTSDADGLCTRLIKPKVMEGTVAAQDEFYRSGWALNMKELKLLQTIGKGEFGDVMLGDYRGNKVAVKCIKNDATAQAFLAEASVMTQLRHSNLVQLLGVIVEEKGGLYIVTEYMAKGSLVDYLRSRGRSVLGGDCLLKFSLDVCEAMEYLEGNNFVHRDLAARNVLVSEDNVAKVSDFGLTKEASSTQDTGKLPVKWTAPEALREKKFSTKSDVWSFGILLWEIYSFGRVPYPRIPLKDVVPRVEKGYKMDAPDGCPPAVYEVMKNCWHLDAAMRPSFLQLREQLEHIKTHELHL

Adenosine 3 receptor = Adenosine 3 receptor (Homo sapiens, UniProt P0DMS8); experiment: Adenosine 3 receptor binding assay
AKT1 = AKT1 (Homo sapiens, UniProt P31749); experiment: kinase panel; type: biochemical
KDR = KDR (Homo sapiens, UniProt P35968); experiment: kinase panel; type: biochemical
NEK6 = NEK6 (Homo sapiens, UniProt Q9HC98); experiment: kinase panel; type: biochemical
NEK6, sequence (Q9HC98 whole entry): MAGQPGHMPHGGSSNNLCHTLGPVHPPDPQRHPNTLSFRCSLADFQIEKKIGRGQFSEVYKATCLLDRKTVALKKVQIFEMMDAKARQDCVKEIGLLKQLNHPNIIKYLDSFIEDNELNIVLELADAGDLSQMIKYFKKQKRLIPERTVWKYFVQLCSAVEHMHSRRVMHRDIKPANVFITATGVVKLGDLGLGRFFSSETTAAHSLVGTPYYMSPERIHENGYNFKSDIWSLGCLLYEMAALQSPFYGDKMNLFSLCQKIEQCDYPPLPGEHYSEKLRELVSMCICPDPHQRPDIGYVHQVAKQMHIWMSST

[1] = target: Norepinephrine Transporter (Homo sapiens, UniProt P23975); experiment: Norepinephrine Transporter assay; type: binding
GRK5 = GRK5 (Homo sapiens, UniProt P34947); experiment: kinase panel; type: biochemical
TRKB = TRKB (Homo sapiens, UniProt Q16620); experiment: kinase panel; type: biochemical
PYK2 = PYK2 (Homo sapiens, UniProt Q14289); experiment: kinase panel; type: biochemical
P38-DELTA = P38-DELTA (Homo sapiens, UniProt O15264); experiment: kinase panel; type: biochemical
CK2 = experiment: kinase panel; type: biochemical; conditions: CK2, 1 μM
IGF1R = IGF1R (Homo sapiens, UniProt P08069); experiment: kinase panel; type: biochemical
BMX = BMX (Homo sapiens, UniProt P51813); experiment: kinase panel; type: biochemical
Alpha1A adrenergic = Alpha1A adrenergic (Homo sapiens, UniProt P35348); experiment: Alpha1A adrenergic calcium flux assay; type: cell-based
Alpha1A adrenergic, sequence (P35348 whole entry): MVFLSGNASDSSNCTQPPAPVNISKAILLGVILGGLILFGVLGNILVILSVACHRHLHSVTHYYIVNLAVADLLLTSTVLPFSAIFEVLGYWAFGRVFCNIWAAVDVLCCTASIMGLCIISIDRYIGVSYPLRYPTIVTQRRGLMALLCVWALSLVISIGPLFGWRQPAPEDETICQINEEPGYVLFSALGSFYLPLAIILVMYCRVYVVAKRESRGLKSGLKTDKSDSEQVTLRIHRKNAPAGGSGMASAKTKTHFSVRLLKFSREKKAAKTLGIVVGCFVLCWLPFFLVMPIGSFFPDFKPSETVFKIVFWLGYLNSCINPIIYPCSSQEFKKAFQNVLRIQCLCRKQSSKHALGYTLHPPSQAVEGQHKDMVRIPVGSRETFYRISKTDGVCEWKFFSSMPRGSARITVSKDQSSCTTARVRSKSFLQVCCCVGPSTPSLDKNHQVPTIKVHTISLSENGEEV

PRKG1 = PRKG1 (Homo sapiens, UniProt Q13976); experiment: kinase panel; type: biochemical
RSK4 = RSK4 (Homo sapiens, UniProt Q9UK32); experiment: kinase panel; type: biochemical
MAP4K4 = MAP4K4 (Homo sapiens, UniProt O95819); experiment: kinase panel; type: biochemical
MSK2 = MSK2 (Homo sapiens, UniProt O75676); experiment: kinase panel; type: biochemical
MAPKAPK3 = MAPKAPK3 (Homo sapiens, UniProt Q16644); experiment: kinase panel; type: biochemical
NDR2 = NDR2 (Homo sapiens, UniProt Q9Y2H1); experiment: kinase panel; type: biochemical
NDR2, sequence (Q9Y2H1 whole entry): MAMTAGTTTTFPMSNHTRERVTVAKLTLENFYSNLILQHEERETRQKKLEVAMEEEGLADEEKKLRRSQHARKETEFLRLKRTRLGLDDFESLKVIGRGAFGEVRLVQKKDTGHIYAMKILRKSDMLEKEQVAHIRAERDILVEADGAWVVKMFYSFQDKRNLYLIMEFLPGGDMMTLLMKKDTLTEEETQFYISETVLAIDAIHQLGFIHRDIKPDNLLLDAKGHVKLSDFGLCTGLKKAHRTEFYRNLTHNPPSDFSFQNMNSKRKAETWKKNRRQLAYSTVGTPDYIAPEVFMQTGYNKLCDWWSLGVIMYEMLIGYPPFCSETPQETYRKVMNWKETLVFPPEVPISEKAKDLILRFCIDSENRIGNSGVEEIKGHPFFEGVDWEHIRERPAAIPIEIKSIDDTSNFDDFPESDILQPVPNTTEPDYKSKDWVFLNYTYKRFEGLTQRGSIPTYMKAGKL

SNF1LK2 = SNF1LK2 (Homo sapiens, UniProt Q9H0K1); experiment: kinase panel; type: biochemical
H1 receptor = H1 receptor (Homo sapiens, UniProt P35367); experiment: H1 receptor calcium assay; type: cell-based
H1 receptor, sequence (P35367 whole entry): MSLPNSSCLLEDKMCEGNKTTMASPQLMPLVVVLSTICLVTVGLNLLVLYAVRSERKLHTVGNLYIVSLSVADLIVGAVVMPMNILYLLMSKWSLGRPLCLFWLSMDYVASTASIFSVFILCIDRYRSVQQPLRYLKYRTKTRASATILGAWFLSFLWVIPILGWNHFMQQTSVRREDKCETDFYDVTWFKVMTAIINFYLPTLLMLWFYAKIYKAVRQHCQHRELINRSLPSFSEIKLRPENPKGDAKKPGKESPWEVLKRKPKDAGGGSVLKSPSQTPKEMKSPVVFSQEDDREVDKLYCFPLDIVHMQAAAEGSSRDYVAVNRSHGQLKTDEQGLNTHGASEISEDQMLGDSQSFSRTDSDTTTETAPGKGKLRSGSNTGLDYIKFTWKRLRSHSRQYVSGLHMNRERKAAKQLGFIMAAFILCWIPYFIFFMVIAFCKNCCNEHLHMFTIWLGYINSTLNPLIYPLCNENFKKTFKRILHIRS

FGR = FGR (Homo sapiens, UniProt P09769); experiment: kinase panel; type: biochemical
FGR, sequence (P09769 whole entry): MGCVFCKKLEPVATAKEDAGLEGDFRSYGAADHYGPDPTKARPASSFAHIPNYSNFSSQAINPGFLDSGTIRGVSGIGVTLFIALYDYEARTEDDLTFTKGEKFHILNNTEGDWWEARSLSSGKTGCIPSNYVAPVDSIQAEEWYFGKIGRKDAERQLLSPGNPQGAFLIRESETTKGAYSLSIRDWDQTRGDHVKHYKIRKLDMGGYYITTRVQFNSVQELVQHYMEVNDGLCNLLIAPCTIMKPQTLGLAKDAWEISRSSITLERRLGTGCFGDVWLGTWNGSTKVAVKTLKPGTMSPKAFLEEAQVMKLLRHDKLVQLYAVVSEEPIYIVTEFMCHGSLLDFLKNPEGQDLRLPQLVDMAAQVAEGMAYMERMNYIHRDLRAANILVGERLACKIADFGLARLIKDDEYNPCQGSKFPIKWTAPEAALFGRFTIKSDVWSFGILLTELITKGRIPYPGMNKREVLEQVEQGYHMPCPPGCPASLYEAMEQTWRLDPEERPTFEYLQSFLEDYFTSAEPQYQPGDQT

CK1-GAMMA3 = CK1-GAMMA3 (Homo sapiens, UniProt Q9Y6M4); experiment: kinase panel; type: biochemical
CK1-GAMMA3, sequence (Q9Y6M4 whole entry): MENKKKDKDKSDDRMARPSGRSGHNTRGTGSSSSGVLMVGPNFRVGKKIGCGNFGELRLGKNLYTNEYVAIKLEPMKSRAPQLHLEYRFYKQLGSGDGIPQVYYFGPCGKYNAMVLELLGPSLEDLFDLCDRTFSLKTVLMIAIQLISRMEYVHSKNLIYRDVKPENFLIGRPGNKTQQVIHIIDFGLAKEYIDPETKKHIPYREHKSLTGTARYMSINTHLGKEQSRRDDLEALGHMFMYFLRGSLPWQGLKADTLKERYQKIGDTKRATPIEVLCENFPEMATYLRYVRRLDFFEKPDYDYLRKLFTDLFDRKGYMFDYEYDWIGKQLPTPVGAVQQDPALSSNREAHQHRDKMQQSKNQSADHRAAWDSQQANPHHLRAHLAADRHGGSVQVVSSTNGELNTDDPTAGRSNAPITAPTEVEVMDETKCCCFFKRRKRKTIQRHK

[2] = tested on: L858R/T790M/I941R EGFR Ba/F3 cells; experiment: Ba/F3 cell proliferation; type: cell-based; conditions: Ba/F3 L858R/T790M/I941R versus L858R/T790M
Summary of the method: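 The I941R mutation was introduced into L858R/T790M EGFR by site-directed mutagenesis, and Ba/F3 stable clones were selected in puromycin (2 μg/ml). Cells were treated with the test compound for 72 h and growth was read by MTS assay. Points were run in six wells, with experiments repeated at least three times. Curves were fitted by non-linear regression to a sigmoidal dose response.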

RSK2 = RSK2 (Homo sapiens, UniProt P51812); experiment: kinase panel; type: biochemical

AXL, sequence (P30530 26-894): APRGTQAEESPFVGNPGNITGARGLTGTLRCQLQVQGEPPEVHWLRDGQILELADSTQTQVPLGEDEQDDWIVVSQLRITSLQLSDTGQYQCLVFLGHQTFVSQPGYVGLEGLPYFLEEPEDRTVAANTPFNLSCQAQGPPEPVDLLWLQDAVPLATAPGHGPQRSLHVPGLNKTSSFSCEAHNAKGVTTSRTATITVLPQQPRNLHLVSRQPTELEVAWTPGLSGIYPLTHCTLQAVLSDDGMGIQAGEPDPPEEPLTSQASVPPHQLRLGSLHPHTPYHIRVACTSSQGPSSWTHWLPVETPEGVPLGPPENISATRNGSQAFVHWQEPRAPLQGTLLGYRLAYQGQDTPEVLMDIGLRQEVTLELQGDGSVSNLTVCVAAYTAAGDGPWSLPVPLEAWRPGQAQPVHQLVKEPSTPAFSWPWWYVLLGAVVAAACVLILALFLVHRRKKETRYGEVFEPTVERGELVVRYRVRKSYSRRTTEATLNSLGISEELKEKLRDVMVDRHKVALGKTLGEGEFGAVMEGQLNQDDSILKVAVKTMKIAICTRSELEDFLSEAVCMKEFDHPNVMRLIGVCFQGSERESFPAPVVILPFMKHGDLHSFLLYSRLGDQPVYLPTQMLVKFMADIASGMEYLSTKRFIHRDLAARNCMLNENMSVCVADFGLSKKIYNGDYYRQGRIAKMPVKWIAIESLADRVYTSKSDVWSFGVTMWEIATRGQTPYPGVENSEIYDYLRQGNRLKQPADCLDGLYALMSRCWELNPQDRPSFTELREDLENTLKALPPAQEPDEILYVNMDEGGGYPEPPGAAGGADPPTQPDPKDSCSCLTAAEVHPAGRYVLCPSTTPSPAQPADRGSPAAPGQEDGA

O=C(Nc1nccs1)C(c1cc(F)ccc1O)N1Cc2ccccc2C1=O (stereo not drawn) [EAI045, 2-(5-fluoro-2-hydroxyphenyl)-2-(1-oxo-2,3-dihydro-1H-isoindol-2-yl)-N-(1,3-thiazol-2-yl)acetamide]
inhibition at 1 µM (DYRK4): 1%
inhibition at 1 µM (BTK): 0%
inhibition at 1 µM (MNK2): 3%
inhibition at 1 µM (PRKX): 3%
inhibition at 1 µM (AXL): 4%
inhibition at 1 µM (FYN): 0%
inhibition at 1 µM (MEK1): 0%
inhibition at 1 µM (PTK5): 0%
inhibition at 1 µM (LOK): 1%
inhibition at 1 µM (IKK-BETA): 0%
inhibition at 1 µM (PAK3): 0%
inhibition at 1 µM (NEK3): 0%
inhibition at 1 µM (FMS): 0%
inhibition at 1 µM (PIM3): 1%
inhibition at 1 µM (MKNK1): 0%
IC50 (Progesterone Receptor): > 30 µM
inhibition at 1 µM (CSK): 0%
IC50 (Adenosine 3 receptor): > 30 µM
inhibition at 1 µM (AKT1): 0%
inhibition at 1 µM (KDR): 0%
inhibition at 1 µM (NEK6): 0%
IC50 [1]: > 30 µM
inhibition at 1 µM (GRK5): 0%
inhibition at 1 µM (TRKB): 3%
inhibition at 1 µM (PYK2): 4%
inhibition at 1 µM (P38-DELTA): 0%
% inhibition (CK2): 0%
inhibition at 1 µM (IGF1R): 4%
inhibition at 1 µM (BMX): 1%
IC50 (Alpha1A adrenergic): > 30 µM
inhibition at 1 µM (PRKG1): 0%
inhibition at 1 µM (RSK4): 0%
inhibition at 1 µM (MAP4K4): 2%
inhibition at 1 µM (MSK2): 2%
inhibition at 1 µM (MAPKAPK3): 0%
inhibition at 1 µM (NDR2): 0%
inhibition at 1 µM (SNF1LK2): 0%
IC50 (H1 receptor): > 30 µM
inhibition at 1 µM (FGR): 0%
inhibition at 1 µM (CK1-GAMMA3): 6%
sensitivity of proliferation to the allosteric inhibitor [2]: dramatically more sensitive
inhibition at 1 µM (RSK2): 0%

From paper PMC4929832 (Nature, 2016)
